Assay results reported in publication PMC4360665 (CPT: Pharmacometrics & Systems Pharmacology, 2015).
Several values for one entry are separate records, joined by “and”; a condition that tells them apart may be missing. Equal entries are not always repeated. Where two headings read alike, the source gives them in different places.

What was measured:
[1] = assay type: in vivo, human; details: for Mean sirolimus oral clearance: allometrically scaled (0.75, 70 kg)
In short: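 Oral dosing began at 0.8 mg/m2 twice daily, then adjusted to trough targets of 10 to 15 ng/ml. Concentrations were drawn at 8–14 days, then every 2 weeks (LLOQ 1.0 ng/ml). First-4-week samples (1–3 per patient) fed a Bayesian one-compartment estimator with pediatric neurofibromatosis priors, estimating clearance only. Clearances were scaled allometrically (exponent 0.75, 70 kg), and an Emax fit against age gave CLmatured and Age50.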

[2] = test system: P-glycoprotein (MDR1/ABCB1); details: cited from earlier work
recombinant CYP3A7 = recombinant CYP3A7 (Homo sapiens, UniProt P24462); assay: Substrate depletion assay with recombinant CYP3A7; assay type: in vitro ADME
In short: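 Recombinant CYP3A7 (with reductase and cytochrome b5) was brought to 0.4 mg/ml protein with blank microsomes and incubated with sirolimus in 100 mM potassium phosphate, pH 7.4, at 37°C with shaking. NADPH regenerating system started the reaction (t = 0), with aliquots taken at serial times. Sirolimus remaining was measured by on-line SPE–HPLC–MS/MS against an internal standard. The slope of log % remaining versus time was converted to CLint per pmol CYP.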

CYP3A = assay type: in vitro ADME, human; details: ketoconazole at 1 µM; nine individual pediatric liver microsomes aged 1 month to 4 years; mean ± SD
In short: (§1)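 Substrate depletion of the test compound in nine individual pediatric liver microsomes in 100 mM potassium phosphate (pH 7.4) at 37°C, with and without CYP-selective inhibitor (1 µM; ketoconazole for CYP3A, montelukast for CYP2C8). NADPH regenerating system starts the reaction (t=0). Serial aliquots are extracted with methanol/ZnSO4 plus internal standard and analysed by online SPE-LC-MS/MS. kel comes from the log %-remaining vs time slope. % contribution is calculated from kel with and without inhibitor.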

CYP2C8 = biological target: T1, CYP2C8 (Homo sapiens, UniProt P10632); assay type: in vitro ADME; details: montelukast at 1 µM; nine individual pediatric liver microsomes aged 1 month to 4 years; mean ± SD
T1 sequence (P10632 1-490): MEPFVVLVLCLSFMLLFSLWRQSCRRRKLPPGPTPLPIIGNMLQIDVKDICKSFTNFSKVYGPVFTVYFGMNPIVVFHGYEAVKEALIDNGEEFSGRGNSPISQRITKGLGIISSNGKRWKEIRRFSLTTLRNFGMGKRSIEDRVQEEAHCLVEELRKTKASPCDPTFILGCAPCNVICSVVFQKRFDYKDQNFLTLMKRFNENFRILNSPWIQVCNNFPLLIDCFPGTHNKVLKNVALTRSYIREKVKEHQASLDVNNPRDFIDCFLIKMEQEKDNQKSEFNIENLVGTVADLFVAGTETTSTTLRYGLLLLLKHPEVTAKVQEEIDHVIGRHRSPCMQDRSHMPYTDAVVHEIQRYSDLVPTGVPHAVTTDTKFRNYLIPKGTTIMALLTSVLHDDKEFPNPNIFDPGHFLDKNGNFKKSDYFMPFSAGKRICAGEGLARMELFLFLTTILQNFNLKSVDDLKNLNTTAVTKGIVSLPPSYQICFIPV
In short: as §1

Sequence of recombinant CYP3A7 (P24462 whole entry): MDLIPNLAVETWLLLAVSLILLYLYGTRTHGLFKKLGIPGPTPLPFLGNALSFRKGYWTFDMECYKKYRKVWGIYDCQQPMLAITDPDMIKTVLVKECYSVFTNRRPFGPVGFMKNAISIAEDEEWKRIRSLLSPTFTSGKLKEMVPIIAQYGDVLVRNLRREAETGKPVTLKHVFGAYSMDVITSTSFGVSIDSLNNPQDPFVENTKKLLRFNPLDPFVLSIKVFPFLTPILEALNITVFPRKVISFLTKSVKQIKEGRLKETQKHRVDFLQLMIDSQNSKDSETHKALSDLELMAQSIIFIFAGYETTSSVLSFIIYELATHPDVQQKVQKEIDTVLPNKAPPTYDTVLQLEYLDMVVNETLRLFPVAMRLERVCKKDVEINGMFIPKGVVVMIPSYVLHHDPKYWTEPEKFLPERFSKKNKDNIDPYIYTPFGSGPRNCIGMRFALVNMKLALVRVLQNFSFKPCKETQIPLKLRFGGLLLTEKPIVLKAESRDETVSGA

CO[C@H]1C[C@@H]2CC[C@@H](C)[C@@](O)(O2)C(=O)C(=O)N2CCCC[C@H]2C(=O)O[C@H]([C@H](C)C[C@@H]2CC[C@@H](O)[C@H](OC)C2)CC(=O)[C@H](C)/C=C(\C)[C@@H](O)[C@@H](OC)C(=O)[C@H](C)C[C@H](C)/C=C/C=C/C=C/1C [sirolimus]
Mean sirolimus oral clearance ([1]; age group 1 year (≥1, <2), n=5): 17 ± 4 L/h
Mean sirolimus oral clearance ([1]; age group 1–8 months (<1), n=9): 11 ± 3 L/h
Mean sirolimus oral clearance ([1]; age group 2 years (≥2, <3), n=3): 21 ± 3 L/h
Mean sirolimus oral clearance ([1]; age group 3–18 years (≥3), n=27): 18 ± 6 L/h
Observed CLmatured ([1]; clinical clearance estimates, patients 1 months to 3 years, n = 20, Emax model): 19.4 ± 2.2 L/h/70 kg
substrate of P-glycoprotein (MDR1/ABCB1) [2]: substrate
fold lower CLint of CYP3A7 than reported CYP3A4 activity (recombinant CYP3A7; CYP3A4 value from ref 17): 30 fold
fold lower CLint of CYP3A7 than reported CYP3A5 activity (recombinant CYP3A7; CYP3A5 value from ref 17): 13 fold
CLint for recombinant CYP3A7 (recombinant CYP3A7; substrate depletion, 37°C, pH 7.4): 0.30 µl/min/pmol CYP protein
% of Contribution of CYP3A to sirolimus metabolism (CYP3A): 95.8% and 95.8±4.8%
% of Contribution of CYP2C8 to sirolimus metabolism (CYP2C8): less than 10% and 8.5±4.3%
